Data reported in the RNAGym collection of RNA variant scans (doi:10.1126/science.aae0568).
This sample holds only a part of the variants without activity.

B1: tRNA (parent)
chain: GUUCCGUUGGCGUAAUGGUAACGCGUCUCCCUCCUAAGGAGAAGACUGCGGGUUCGAGUCCCGUACGGAACG

Variants of: B1
Assay: yeast fitness relative to wild type (ratio to wild type); higher = fitter; tRNA-Arg(CCU), competitive growth, 37 C, YPD
How it was run: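 Changes in genotype frequencies gave Darwinian fitness relative to wild type. Frequencies were read by 100-nucleotide paired-end sequencing of gene amplicons before and after pooled Saccharomyces cerevisiae strains, carrying tRNA-Arg(CCU) gene variants at the native locus, were competed in YPD at 37°C for 24 hours in six replicates. A genotype was kept only with ≥ 100 starting reads, and estimates < 0.5 were set to 0.5.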

| Variant | yeast fitness |
| --- | --- |
| GUACCGUUGGCGUAAUGGUAACGGGUCUACCUCCUAAGGAGAAGACUGCCGGUUCGCGUCCCGUACGGAACG [U3A C24G C29A G50C A57C] | ≤ 0.5 |
| GUACCGUUGGUGUAAUGGUAACGCGUCUCCCUCCCAAGGAGAAGACUGCGGGUUCGAGUCCCGUCCGGAACG [U3A C11U U35C A65C] | ≤ 0.5 |
| GUACAGUUGGCGUAAUGGUAACGCGUCUCCCUCCUAAGGAGAAGACUGCGGGUUCGAGUCCCGUACGGAACG [U3A C5A] | 0.806 |
| GUACCGUUGGGAUAAUGGUAAUGCGUCUCCCUCCUAAGAAGAAGACUGCGGGUUCGAGUCCCGUGCGGAACG [U3A C11G G12A C22U G39A A65G] | ≤ 0.5 |
| GUACCGUUGGCGUAAUGGUAACGAGUCUCCCUCCUAAGGAGAAGACUGCGGGUUCGAGUCCCAAACGGAACG [U3A C24A G63A U64A] | ≤ 0.5 |
| GUACCGUUGGCGUAAUGGUAACGCGUCUCGCUCCUAAGGAGAAGGGUGCGGCUUCGAGUCCCGUACGCAACG [U3A C30G A45G C46G G52C G68C] | ≤ 0.5 |
| GUACCGUUGGCGUAAUGGUAACGGGUCUCCUUCCUAAGGAGAAGACUGCGGCUUCGAGUCCCGUACGGAACG [U3A C24G C31U G52C] | ≤ 0.5 |
| GUACCGUUGGGGUCAUGGUAACGCGUCUCCCUCCUAAGGAGAAGACUGCGGGUUCGAGUCCUGUACCGAACG [U3A C11G A14C C62U G67C] | ≤ 0.5 |
| GUACCGUUGGCGUAAUGGUAACGCGUCUCGCUCCUAAGGAGAAGACUGCGGGUUUGAGUCCCGUACGGAUCG [U3A C30G C55U A70U] | ≤ 0.5 |
| GUACCGUUGGCGUAAUGGUAACGCGUCUCUCUCCUAAGGAGAAGACUGCGGGUUCGAGUCCCGUACAGAACG [U3A C30U G67A] | 0.553 |
| GUACCGUUGGCGUAAUGGUAAUGCGUCUCCCUCCUAAGAAGAAGACUGCGGGUUCGAGUCCCGUAUGGAACG [U3A C22U G39A C66U] | 0.576 |
| GUACCGUUGGGGUAAUGGUAACGCGUCUCCCUCCUAAGGAGAAGACUGCGGGUUCGAGUCCCGUACGGAACG [U3A C11G] | 0.643 |
| GUACCGUUGGAGUAAUGGUAACGCGUCUCCCUCCUAAGGAGAAGACUGCGGGUUCGAGUCCCGUACGGAACG [U3A C11A] | 0.607 |
| GUACCGUUGGCGUAAUGGUAACGCGUCUCUCUCCUAAGGAGAAGACUGCGGGUUCAAGUCCCGUACGGAACG [U3A C30U G56A] | ≤ 0.5 |
| GUACAGUUGGCGUAAUGGUAACGCGUCUCCCUGUUAAGGAGAAGACUGCGGGUUCGAGUCGCGUACGGAACG [U3A C5A C33G C34U C61G] | ≤ 0.5 |
| GUACGGCUGGCGUAAUGGUAACGCGUCUCCCUCCAAAGGUGAAGAGUGCGGGAUCGAGUCCCGUACGCAACG [U3A C5G U7C U35A A40U C46G U53A G68C] | ≤ 0.5 |
| GUACCGUUGGCGUAAUGGUAACGUGUCUCCCCCCUAAGGAGAAGACUGCGGGUUCGAGUCCCGUACGGAACG [U3A C24U U32C] | 0.513 |
| GUACACUUGGCGUAGAGGUAACGCGUCUCCCUCCUAAGGAGAAGACUGCGGGUUCGAGUCCCGUACUGAACG [U3A C5A G6C A15G U16A G67U] | ≤ 0.5 |
| GUACGGUUGGCGUAAUGGUAACGAGUCUCUCUCCUAAGGAGAAGACUGCGGGUUCGAGUCCCGUACGGAGCG [U3A C5G C24A C30U A70G] | ≤ 0.5 |

| Variant | yeast fitness |
| --- | --- |
| GUACCGUUGGGAUAAUGGUAAUGCGUCUCCCUCCUAAGGAGAAGACUGCGGGUUCGAGUCCCGUACGGAACG [U3A C11G G12A C22U] | ≤ 0.5 |
| GUACACUUGGCGUAGAGGUAACGCGUCUCCCUCCUAAGGAGAAGACUGGGGGUUCGAGUCCCGUACGGAACG [U3A C5A G6C A15G U16A C49G] | ≤ 0.5 |
| GUAUCGAUGGCAUAAUGGUAACGCGUCUCGCUCCUAAGGAGAAGACUGCGGGUUCGAGUCCCGUACGGAACG [U3A C4U U7A G12A C30G] | ≤ 0.5 |
| GUACCGUUGGCGUAAUGGUAACGAGUCCCCCUCCUAAGGAGAAGACUGCGGGUUCGAGUCACGUACGGAACG [U3A C24A U28C C61A] | ≤ 0.5 |
| GUACCGUUGGCGUAAUGGUAACGCGUCUUCCUCCUAAGGAGAAGACUGCGGGUUCGAGUCCCGUACGGAACG [U3A C29U] | 0.85 |
| GUACCGUUGGCGUAAUGGUAACGCGUCUACCUCCUAAGGAGAAGACUGCGGGUUCGAGUCCCGUACGGAACG [U3A C29A] | 0.653 |
| GUACAGUUGGCGUAAUAGUAAUGCGUCUCCCUCCUAAGGAGAAGACUGCGGGUUCGAGUCCCGUAUGGAACG [U3A C5A G17A C22U C66U] | 0.531 |
| GUAUCGUAGACGUAAUGGUAGCGCGUCUCCCUCCUAAGGAGAAGACUGGGGGUUCGGGUCCCGUACUGAACG [U3A C4U U8A G10A A21G C49G A57G G67U] | 0.655 |
| GUACCGUUGGCGUAAUGGUAACGCGUGUCCCUCCUAAGGAGAAGACUGCGGGUUCGAGUCCCGUACGGCACG [U3A C27G A69C] | ≤ 0.5 |
| GUACGGUUGGCGGAAUGGUAACGCGUCUCCCUCCUAAGGAGAAGAGUGCGGGUUCGAGUCCGGUACGGAUCG [U3A C5G U13G C46G C62G A70U] | ≤ 0.5 |
| GUACCGUUGGCGUAAUGGUAACGCGUAUCGCUCCUAAGAAGAAGACUGCGGGUUCGAGUCCCGUACGGAACG [U3A C27A C30G G39A] | ≤ 0.5 |
| GUACCGUUGGCGUAAUGGUAACGCGUUUCCCUCCUAAGGAGAAGACUGCGGGUUCGAGUCCCGUACUGAACG [U3A C27U G67U] | 0.606 |
| GUACCGUUGGCGUAAUGGUAACGCGUCUCGCUUCUAAGGAGAAGACUGCGGGUUCGAGUCCCGUACUGAACG [U3A C30G C33U G67U] | ≤ 0.5 |
| GUACCGUUGGCGUAAUGGUAACGGGUCUCCCUCCUAAGGAGAAGACUGCGGGUUCGUGUCCCGUACGGAACG [U3A C24G A57U] | ≤ 0.5 |
| GUACUGUUGGCGUAAUGGUAACGCGUCUCCCUCCUAAGGAGGAGAGUGCGGGUUCGAGUCCCGUACGGAACG [U3A C5U A42G C46G] | ≤ 0.5 |
| GUACCGUUGGAGUAAUGGUAACGCGUCUCCCUUCUAAGGAGAAGACUGCGGGUUCGAGUCCCGUACGCAACG [U3A C11A C33U G68C] | ≤ 0.5 |
| GUACCGUUGGCGUAAUGGUAACGCGUUUCCCUCCUAUGGAGAAGACUGCGGGUUCGAGUCCCGUACGGCACG [U3A C27U A37U A69C] | ≤ 0.5 |
| GUACCGUUGGCGUAAUGGUAAGGCGUCUUCCUCCUAAGGAGAAGACUGCGGGUUCGAGUCCCAUACGGAACG [U3A C22G C29U G63A] | ≤ 0.5 |
| GUACCGUUGGCGUAAUGGUAACGCGUCUCGCUCCUAAGGAGAAGACUGCGGGUUCGAGUCCCGUACGAAACG [U3A C30G G68A] | ≤ 0.5 |
